Measured values published in ChEMBL document CHEMBL2150998, “Antibiotic and antimalarial quinones from fungus-growing ant-associated Pseudonocardia sp” (J Nat Prod, 2012).
≈ marks a conversion by molar mass, not a printed value.

Key:
Plasmodium berghei = assay: Antiplasmodial activity against luciferase-expressing sporozoite of Plasmodium berghei ANKA infected in human HepG2 cells assessed as reduction of parasite load after 2 days; assay type: functional, organism-based; settings: HepG2, 48 h
In short: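 HepG2 cells (15 000/well, 384-well) were infected with 4000 luciferase-expressing P. berghei ANKA sporozoites, taken from infected Anopheles stephensi, with compounds in triplicate. Final DMSO was 1%, compounds 0–50 μg/mL, 2 days at 37 °C. Parasite load was read by Bright-Glo luminescence. IC50 came from a standard inhibition dose–response fit, mean of two independent experiments. Atovaquone was the positive control.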

Candida albicans = assay: Antifungal activity against Candida albicans after 24 hrs; assay type: functional
In short: (§1)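 Overnight cultures at 30 °C in LB (E. coli, B. subtilis) or YPD (C. albicans, S. cerevisiae) were diluted to OD600 0.01. Compounds came from 5 mg/mL DMSO stocks, 2-fold serially diluted, at final 50 to 0.1 μg/mL. Growth ran 24 h at 30 °C with OD600 read-out. MIC was the lowest concentration giving <5% of maximum OD600. Assays were run in duplicate, with dynemicin A as positive control.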

HepG2 = assay: Cytotoxicity against human HepG2 cells after 2 days by CellTiter-Glo assay; assay type: cell-based; settings: HepG2, 48 h
In short: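 HepG2 hepatoma cells were kept in DMEM with 10% FBS and 1% antibiotic–antimycotic (37 °C, 5% CO2). 15 000 cells/well were exposed in triplicate to compounds at 0–50 μg/mL with 1% DMSO final, 2 days at 37 °C. Viability was read by CellTiter-Glo luminescence. IC50 came from a standard inhibition dose–response fit, mean of two independent experiments.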

Saccharomyces cerevisiae = assay: Antifungal activity against Saccharomyces cerevisiae after 24 hrs; assay type: functional; in short: as §1
Bacillus subtilis = assay: Antibacterial activity against Bacillus subtilis 3610 after 24 hrs; assay type: functional; settings: subsp. subtilis str. NCIB 3610, 24 h; in short: as §1
Escherichia coli = assay: Antibacterial activity against Escherichia coli K12 after 24 hrs; assay type: functional; settings: K-12, 24 h; in short: as §1

| Structure (SMILES) | IC50 (Plasmodium berghei) [µM] | MIC (Candida albicans) [µg/mL] | MIC (Saccharomyces cerevisiae) [µg/mL] | MIC (Bacillus subtilis) [µg/mL] | MIC (Escherichia coli) [µg/mL] | IC50 (HepG2) [µM] |
| --- | --- | --- | --- | --- | --- | --- |
| COc1cccc2c1C(=O)c1ccc3cc(C)cc(O)c3c1C2=O | 3 | > 50 | > 50 | 3.13 (≈ 9.83 µM) | > 50 | 36.1 |
| COC1=C(C(=O)O)[C@H](C)[C@@]23O[C@]24c2cc(O)c5c(c2N[C@H]3C#C/C=C\C#C[C@H]14)C(=O)c1c(O)ccc(O)c1C5=O [DYNEMICIN A] |  | 0.156 (≈ 0.29 µM) | 0.156 (≈ 0.29 µM) | 0.00016 (≈ 0.000298 µM) | 0.313 (≈ 0.582 µM) |  |
| COc1cccc2c1C(=O)c1ccc3cc(C)cc(O[C@@H]4O[C@H](C(=O)O)[C@@H](O)[C@H](O)[C@H]4O)c3c1C2=O [PSEUDONOCARDONE B] | 50 | > 50 | > 50 | > 50 | > 50 | > 100 |
| COc1cccc2c1C(=O)c1ccc3cc(C)c(O[C@@H]4O[C@H](C(=O)O)[C@@H](O)[C@H](O)[C@H]4O)c(O)c3c1C2=O [PSEUDONOCARDONE C] | > 100 | > 50 | > 50 | > 50 | > 50 | > 100 |

Continued, in another order:

| IC50 (Plasmodium berghei) [µM] | MIC (Candida albicans) [µg/mL] | MIC (Saccharomyces cerevisiae) [µg/mL] | MIC (Bacillus subtilis) [µg/mL] | MIC (Escherichia coli) [µg/mL] | Structure (SMILES) | IC50 (HepG2) [µM] |
| --- | --- | --- | --- | --- | --- | --- |
| 18.5 | > 50 | > 50 | 25 (≈ 74.3 µM) | > 50 | COc1cccc2c1C(=O)c1ccc3c(c1C2=O)C(=O)C[C@](C)(O)C3 | > 100 |
| 38 | > 50 | > 50 | > 50 | > 50 | COc1cccc2c1C(=O)c1ccc3cc(C)cc(O[C@@H]4O[C@H](C(=O)O)[C@@H](O)[C@H](O)[C@H]4O)c3c1C2O (relative stereo) | > 100 |
